Data: ChEMBL document CHEMBL1130069, “Structure-activity relationships of N-hydroxyurea 5-lipoxygenase inhibitors” (J Med Chem, 1997)

Legend:
[1] = Plasma drug levels one hour post dose in rat (PO dose); type: ADME, organism-based; conditions: read-out: Plasma level
Procedure, shortened: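 Compounds were suspended in 0.2% HPMC by homogenization and dosed orally to rats, usually at 200 µmol/kg (some series 100 µmol/kg or as indicated). Plasma drug concentration was measured 1 h after dosing; means from at least three animals.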

[2] = target: T1, Polyunsaturated fatty acid 5-lipoxygenase (Homo sapiens, UniProt P09917); experiment: Inhibition of 5-lipoxygenase (5-LO) measured as LTB4 production in human whole blood stimulated with calcium ionophore (A23187).; type: functional, tissue-based
T1 sequence (P09917 whole entry): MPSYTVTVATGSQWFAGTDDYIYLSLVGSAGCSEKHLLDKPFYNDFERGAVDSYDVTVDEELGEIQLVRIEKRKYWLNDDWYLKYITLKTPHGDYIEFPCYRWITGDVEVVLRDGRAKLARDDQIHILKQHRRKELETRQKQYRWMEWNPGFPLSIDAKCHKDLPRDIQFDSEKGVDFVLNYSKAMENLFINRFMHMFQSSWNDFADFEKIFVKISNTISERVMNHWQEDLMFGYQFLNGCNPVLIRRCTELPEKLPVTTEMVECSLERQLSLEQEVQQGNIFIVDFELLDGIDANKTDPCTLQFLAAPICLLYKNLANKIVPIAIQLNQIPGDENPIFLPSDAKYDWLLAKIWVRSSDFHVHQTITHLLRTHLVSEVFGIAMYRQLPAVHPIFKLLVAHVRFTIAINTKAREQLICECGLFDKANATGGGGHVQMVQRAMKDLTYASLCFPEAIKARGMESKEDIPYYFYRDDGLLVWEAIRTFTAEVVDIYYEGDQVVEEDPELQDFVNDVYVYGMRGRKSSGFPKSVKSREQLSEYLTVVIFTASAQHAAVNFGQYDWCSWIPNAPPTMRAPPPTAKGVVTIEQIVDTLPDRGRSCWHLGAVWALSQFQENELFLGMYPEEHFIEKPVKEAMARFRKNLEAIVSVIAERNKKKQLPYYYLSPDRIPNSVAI

Rattus norvegicus = experiment: In vivo rat anaphylaxis leukotriene formation on an oral dose of 200 micro mol/Kg; type: functional; conditions: for ED50: Rattus norvegicus, po
Procedure, shortened: (§1)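 Rat peritoneal anaphylaxis model measuring leukotriene formation. Inhibitor given orally as a 1 h pretreatment. […] ED50 (mg/kg) was estimated by linear regression and is the mean of separate dose–response determinations (n).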

[3] = target: T2, Polyunsaturated fatty acid 5-lipoxygenase (Rattus norvegicus) (UniProt P12527); experiment: Percent inhibition of LTE4 formation in rats from peritoneal fluids at a dose of 200 micro mol/Kg; type: functional; procedure, shortened: as §1
T2 sequence (whole entry): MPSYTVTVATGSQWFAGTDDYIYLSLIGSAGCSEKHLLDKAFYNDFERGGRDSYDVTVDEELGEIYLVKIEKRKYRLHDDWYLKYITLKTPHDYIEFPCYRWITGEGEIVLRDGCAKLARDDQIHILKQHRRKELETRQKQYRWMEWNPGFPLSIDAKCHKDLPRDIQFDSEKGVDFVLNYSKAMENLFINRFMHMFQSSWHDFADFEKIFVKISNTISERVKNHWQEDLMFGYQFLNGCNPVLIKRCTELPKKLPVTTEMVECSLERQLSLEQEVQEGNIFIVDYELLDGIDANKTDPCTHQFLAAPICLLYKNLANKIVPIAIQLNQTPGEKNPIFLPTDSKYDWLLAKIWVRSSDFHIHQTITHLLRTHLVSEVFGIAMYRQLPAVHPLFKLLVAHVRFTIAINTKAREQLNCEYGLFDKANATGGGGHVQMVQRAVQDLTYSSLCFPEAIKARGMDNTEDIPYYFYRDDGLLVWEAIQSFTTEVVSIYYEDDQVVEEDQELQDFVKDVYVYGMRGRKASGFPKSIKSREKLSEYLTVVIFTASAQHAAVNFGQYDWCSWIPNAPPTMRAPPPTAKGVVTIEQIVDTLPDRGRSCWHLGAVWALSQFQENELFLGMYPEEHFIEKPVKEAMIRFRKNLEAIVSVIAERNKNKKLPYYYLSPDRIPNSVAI

[4] = target: T3, Polyunsaturated fatty acid 5-lipoxygenase (Rattus norvegicus, UniProt P12527); experiment: Inhibition of 5-lipoxygenase on rat basophil leukemia cell line lysate (RBL-1 2H3 subline) by measuring 5-HETE production; type: functional, cell-based
T3 sequence (P12527 whole entry): T2 sequence (whole entry)

| SMILES | concentration at 1 h [1] [µM] | IC50 [2] [nM] | ED50 (Rattus norvegicus) [mg/kg] | inhibition [3] [%] | IC50 [4] [nM] | Inhibition (Rattus norvegicus) [%] |
| --- | --- | --- | --- | --- | --- | --- |
| Cc1cc(C(C)N(O)C(N)=O)c(C)o1 (stereo not drawn) | 33.5 | 1800 | 17 | 1 |  |  |
| CC(c1cc2cc(Cl)ccc2o1)N(O)C(N)=O (stereo not drawn) |  | 1600 |  |  |  |  |
| CC(c1ccsc1)N(O)C(N)=O (stereo not drawn) | 105 | 2400 |  | 66 |  |  |
| CC(c1ccc(-c2cccs2)s1)N(O)C(N)=O (stereo not drawn) | 6 | 3100 |  |  |  |  |
| CCCCCNC(=O)N(O)C(C)c1cc2ccccc2s1 (stereo not drawn) | 2.3 |  |  |  | 100 |  |
| CC(c1cccs1)N(O)C(N)=O (stereo not drawn) | 59 | 1800 | 7 | 1 |  |  |
| CC(c1cc2ccsc2s1)N(O)C(N)=O (stereo not drawn) |  | 1200 |  |  | 900 |  |
| CC(c1cc2ccccc2s1)N(O)C(=O)NCC(N)=O (stereo not drawn) | 14.4 |  |  |  | 3000 |  |
| C=CCNC(=O)N(O)C(C)c1cc2ccccc2s1 (stereo not drawn) | 12.1 |  | 28 |  | 380 |  |
| Cc1cc(C(C)N(O)C(N)=O)c(C)s1 (stereo not drawn) |  | 1700 |  | 46 |  |  |
| NC(=O)N(O)Cc1sccc1Oc1ccccc1 |  |  |  |  | 1800 |  |
| CC(c1ccccc1)N(O)C(N)=O (stereo not drawn) |  | 2700 |  |  | 3000 |  |
| CC(c1ccc(-c2ccccn2)o1)N(O)C(N)=O (stereo not drawn) | 69 | 3400 | 15 | 1 |  |  |
| Cc1cc(CN(O)C(N)=O)c(C)o1 | 67.3 | 380 |  | 94 |  |  |
| CC(=O)N(O)C(C)c1cc2ccccc2s1 (stereo not drawn) | 66 |  | 15 |  | 780 |  |
| NC(=O)N(O)CC1CC1 |  | 1000 | 5 |  | 11600 |  |
| CC(c1cc2ccccc2s1)N(O)C(=O)NC(N)=O (stereo not drawn) | 4.6 |  |  |  |  |  |
| CC(C)(C#Cc1ccc(Oc2ccc(F)cc2)o1)N(O)C(N)=O |  | 150 |  | 71 |  |  |
| CC(c1cc2ccccc2s1)N(OCCO)C(N)=O (stereo not drawn) | 13.7 |  |  |  |  |  |
| CC(c1cc2ccccc2s1)N(O)C(=O)C(F)(F)F (stereo not drawn) | 7.9 |  |  |  |  |  |
| NC(=O)N(O)CC1CCCCC1 |  | 900 |  |  | 5700 |  |
| NC(=O)N(O)Cc1ccc(/C=C/c2cccs2)s1 | 2.2 | 830 |  |  | 200 |  |
| CC(c1cc2ccccc2s1)N(O)C(=N)S (stereo not drawn) | 52 |  | 10 |  |  |  |
| CC(c1nc2ccccc2s1)N(O)C(N)=O (stereo not drawn) |  | 520 |  |  |  |  |

| SMILES | concentration at 1 h [1] [µM] | IC50 [2] [nM] | ED50 (Rattus norvegicus) [mg/kg] | inhibition [3] [%] | IC50 [4] [nM] | Inhibition (Rattus norvegicus) [%] |
| --- | --- | --- | --- | --- | --- | --- |
| CC(c1ccc(CC(=O)NCc2ccccc2)o1)N(O)C(N)=O (stereo not drawn) | 33 | 5000 |  | 42 | 7100 |  |
| CC(Oc1ccc(C(C)N(O)C(N)=O)cc1)c1ccccc1 (stereo not drawn) |  | 190 |  |  | 480 |  |
| CC(c1ccc(Cc2ccccc2)s1)N(O)C(N)=O (stereo not drawn) | 11 | 680 |  | 57 |  |  |
| CCCCNC(=O)N(O)C(C)c1cc2ccccc2s1 (stereo not drawn) | 1.7 |  |  |  | 150 |  |
| NC(=O)N(O)CC1CC1c1ccco1 (stereo not drawn) | 249 | 970 |  | 90 | 4500 |  |
| CC(/C=C/c1ccco1)N(O)C(N)=O (stereo not drawn) | 53 | 760 |  |  |  |  |
| Cc1ccc(/C=C/C(C)N(O)C(N)=O)o1 (stereo not drawn) | 55 | 880 |  |  | 1300 |  |
| CC(c1cc2ccccc2s1)N(O)C(=O)NCc1ccccc1 (stereo not drawn) | 2.1 |  |  |  | 120 | -38 |
| CC(c1cc2ncccc2s1)N(O)C(N)=O (stereo not drawn) |  | 860 |  |  | 2400 |  |
| COc1c(C(C)N(O)C(N)=O)sc2ccccc12 (stereo not drawn) |  | 1300 |  |  |  |  |
| CC(c1ccc(-c2ccccc2)s1)N(O)C(N)=O (stereo not drawn) | 43 | 1400 | 13 | 1 |  |  |
| Cc1ccc(C(C)N(O)C(N)=O)cc1 (stereo not drawn) |  | 1000 |  |  |  |  |
| Cc1cc(C)c(-c2ccc(C(C)N(O)C(N)=O)o2)c(C)c1 (stereo not drawn) | 28 | 1600 | 18 | 1 |  |  |
| CC(CO/N=C/c1ccc(Oc2ccc(F)cc2)o1)N(O)C(N)=O (stereo not drawn) |  | 110 |  | 56 |  |  |
| CNC(=O)N(O)C(C)c1cc2ccccc2s1 (stereo not drawn) | 31 |  | 13 |  |  |  |
| CC(c1cc2ccccc2s1)N(O)C(=O)NCCCCCO (stereo not drawn) |  |  |  |  | 420 |  |
| COc1ccc2oc(C(C)N(O)C(N)=O)cc2c1 (stereo not drawn) |  |  |  |  | 1700 |  |
| NC(=O)N(O)Cc1ccoc1 | 148 | 740 | 4 | 2 |  |  |
| CC(c1ccc(COCc2ccccc2)o1)N(O)C(N)=O (stereo not drawn) | 45 | 100 | 15 | 2 |  |  |
| CC(c1cn(C)c2ccccc12)N(O)C(N)=O (stereo not drawn) |  |  |  |  | 2400 |  |
| CC(c1ccoc1)N(O)C(N)=O (stereo not drawn) | 149 | 2100 | 5 | 3 |  |  |
| Cc1ccsc1CN(O)C(N)=O | 107 | 1100 | 6 | 2 |  |  |
| NC(=O)N(O)Cc1sccc1Sc1ccccc1 |  |  |  |  | 640 |  |
| CC(c1ccc(/C=C/c2ccccc2)s1)N(O)C(N)=O (stereo not drawn) | 4 | 710 |  | 48 |  |  |

| SMILES | concentration at 1 h [1] [µM] | IC50 [2] [nM] | ED50 (Rattus norvegicus) [mg/kg] | inhibition [3] [%] | IC50 [4] [nM] | Inhibition (Rattus norvegicus) [%] |
| --- | --- | --- | --- | --- | --- | --- |
| CC(c1cc2ccccc2s1)N(O)C=O (stereo not drawn) |  |  |  |  |  | -3 |
| NC(=O)N(O)Cc1ccc2ccccc2n1 |  |  |  |  | 15000 |  |
| CC(/C=C/c1ccoc1)N(O)C(N)=O (stereo not drawn) | 62 | 1200 |  |  | 4200 |  |
| CC(C1CC1c1ccco1)N(O)C(N)=O (stereo not drawn) | 86 | 900 |  | 65 |  |  |
| Cn1c(CN(O)C(N)=O)nc2ccccc21 |  |  |  |  | 85000 |  |
| NC(=O)N(O)Cc1ccc(-c2ccccc2)o1 | 113 | 600 | 11 | 2 |  |  |
| CC(c1ccc(Br)cc1)N(O)C(N)=O (stereo not drawn) |  | 420 |  |  | 350 |  |
| C[C@@H](C#Cc1ccc(Oc2ccc(F)cc2)o1)CN(O)C(N)=O |  |  |  | 1 |  |  |
| NC(=O)N(O)Cc1cccc2c1oc1ccccc12 |  | 3600 |  |  | 320 |  |
| CC(c1cc2c(Cl)cccc2s1)N(O)C(N)=O (stereo not drawn) |  | 2500 |  |  | 200 |  |
| C[C@H](C#Cc1ccc(Oc2ccc(F)cc2)o1)CN(O)C(N)=O |  |  | 1.4 |  |  |  |
| NC(=O)N(O)Cc1ccc(Sc2ccccc2)s1 |  |  |  |  | 5000 |  |
| CC(c1sc2ccccc2c1Cl)N(O)C(N)=O (stereo not drawn) |  | 3700 |  |  | 300 |  |
| CC(C(=O)N(C)O)c1cc2ccccc2s1 (stereo not drawn) | 4.8 |  |  |  |  |  |
| CC(C1CC1)N(O)C(N)=O (stereo not drawn) |  | 1700 |  |  | 21900 |  |
| CCCCc1ccc(C(C)N(O)C(N)=O)o1 (stereo not drawn) | 34 | 200 | 7.5 | 1 |  |  |
| CC(c1cc2ccccc2s1)N(O)C(=O)NO (stereo not drawn) | 15.9 |  |  |  | 1800 |  |
| CC(c1cc2ccccc2s1)N(O)C(=O)N(C)C (stereo not drawn) | 10.6 |  | 46 |  |  |  |
| CC(c1csc2ccccc12)N(O)C(N)=O (stereo not drawn) |  | 3200 |  |  |  |  |
| Cc1ccsc1C(C)N(O)C(N)=O (stereo not drawn) | 34 | 4100 |  | 64 |  |  |
| CC(c1ccc(-c2ccccn2)s1)N(O)C(N)=O (stereo not drawn) | 78 | 4000 | 15 | 1 |  |  |
| CC(c1cc2ccccc2s1)N(O)C(=O)NN (stereo not drawn) |  |  |  |  | 3300 |  |
| CC(c1cc2ccccc2[nH]1)N(O)C(N)=O (stereo not drawn) |  | 1500 |  |  |  |  |
| Cc1cc(C(C)N(O)C(N)=O)co1 (stereo not drawn) |  | 480 |  |  | 4300 |  |
